Screens as filed in PubChem.
TNAP inh no acc: TNAP (human) inhibition, acceptor-free conditions | P05186 | purified TNAP, CDP-star luminescence, 30 min | inhibition, % at 20 µM | 200,000 compounds, 0.26% hits;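 active = tissue-nonspecific alkaline phosphatase inhibition above about 50% at 20 µM in the single-dose screen, limit read from the data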;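 also: 0% = DMSO negative control and 100% = EDTA positive control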
Target sequence (P05186 whole entry, looked up): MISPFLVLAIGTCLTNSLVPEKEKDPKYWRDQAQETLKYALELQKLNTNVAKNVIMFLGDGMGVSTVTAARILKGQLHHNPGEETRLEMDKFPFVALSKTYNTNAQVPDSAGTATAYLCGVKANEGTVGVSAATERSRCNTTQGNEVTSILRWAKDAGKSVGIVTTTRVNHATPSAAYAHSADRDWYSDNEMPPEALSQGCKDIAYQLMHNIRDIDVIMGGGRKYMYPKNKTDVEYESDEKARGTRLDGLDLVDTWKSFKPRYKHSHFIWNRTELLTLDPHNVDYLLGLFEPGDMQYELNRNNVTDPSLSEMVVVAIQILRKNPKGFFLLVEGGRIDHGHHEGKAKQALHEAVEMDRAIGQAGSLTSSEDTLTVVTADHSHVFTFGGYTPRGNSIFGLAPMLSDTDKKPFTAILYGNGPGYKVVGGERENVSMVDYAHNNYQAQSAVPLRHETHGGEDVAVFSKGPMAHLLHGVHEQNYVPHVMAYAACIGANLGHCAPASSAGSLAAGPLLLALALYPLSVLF
Arbovirus anti: antivirals against arbovirus infection; arbovirus infection cell-based antiviral screen; inhibition, % at 10 µM; 200,000 compounds, 0.37% hits; in the data active = inhibition above about 30%
WT yeast gro inh: growth inhibition of WT yeast, mitochondrial fusion screen; mitochondrial fusion phenotypic screen, WT strain; inhibition, % at 10 µM; 190,000 compounds, 2.1% hits; AID 1362; in the data active = inhibition above about 58%; tested in S. cerevisiae
TNAP act hiacc: TNAP (human) activation, high acceptor; P05186; purified TNAP, CDP-star luminescence, 1 M DEA, 30 min; stronger effect = higher value; 0 = EDTA background, 1 = DMSO-only activity; activation factor at 20 µM; 200,000 tested, under 10 active;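 active = activation factor at least 2 at 20 µM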
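system = human TNAP | amount = enzyme diluted 1/800 final | reagent = 100 µM CDP-star substrate | signal = luminescent substrate turnover signal | dosing = one dose, 20 µM | benchmarks = EDTA negative control, DMSO positive control | measure = activation factor | timing = 30 min reaction, room temperature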
TNAP inh hiacc: inhibitors of human TNAP at high phosphate acceptor concentration; 200,000 compounds, 0.03% hits; inhibition, % at 20 µM; P05186; purified TNAP, CDP-star luminescence, 1 M DEA;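 active = over 50% inhibition of tissue-nonspecific alkaline phosphatase at 20 µM in the single-dose screen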;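 also: plate controls were DMSO wells for no effect and EDTA-quenched wells as full inhibition for full effect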
* = called active by the depositor. Hits are enriched below; roughly 2.6% of the tested compounds scored in any of these assays.

What do the screens show for `CC(=O)C(N=Nc1ccccc1)(Sc1nnc(-c2ccccc2)n1-c1ccccc1)C(C)=O`?
TNAP inh no acc: 7; Arbovirus anti: -22; WT yeast gro inh: 79*; TNAP act hiacc: 1; TNAP inh hiacc: 0

How did CC(=O)N1CCN(c2nnnn2-c2ccccc2)CC1 do in these assays?
TNAP inh no acc: -14; Arbovirus anti: 7; WT yeast gro inh: -15; TNAP act hiacc: 1.1; TNAP inh hiacc: -10

What do the screens show for `O=C(O)c1cc(-c2ccc(/C=N/Nc3ccc([N+](=O)[O-])cn3)o2)ccc1Cl`?
TNAP inh no acc: 9; Arbovirus anti: 31*; WT yeast gro inh: -7; TNAP act hiacc: 0.6; TNAP inh hiacc: 41

Results for c1ccc(-c2ccccc2OCCOCCN2CCc3ccccc3C2)cc1 ?
TNAP inh no acc: -6; Arbovirus anti: 13; WT yeast gro inh: 44; TNAP act hiacc: 1; TNAP inh hiacc: -4

What do the screens show for `N#CCOC(=O)c1c2c(nc3ccccc13)CCC2`?
TNAP inh no acc: -4; Arbovirus anti: 10; WT yeast gro inh: 3; TNAP act hiacc: 1; TNAP inh hiacc: -3

What do the screens show for `COc1ccc(/C=N/NC(=O)c2ccn[nH]2)cc1COc1ccc(Cl)cc1Cl`?
TNAP inh no acc: -10; Arbovirus anti: -9; WT yeast gro inh: 73*; TNAP act hiacc: 1.1; TNAP inh hiacc: -7

How did CCOc1ccc(-n2c(=S)sc3c(=O)[nH]c(SCC(=O)C(C)(C)C)nc32)cc1 do in these assays?
TNAP inh no acc: -5; Arbovirus anti: 33*; WT yeast gro inh: -9; TNAP act hiacc: 1; TNAP inh hiacc: 2

How did CN1/C(=C\C=C2/SC(=S)NC2=O)C(C)(C)c2ccccc21 do in these assays?
TNAP inh no acc: 41; Arbovirus anti: 7; WT yeast gro inh: 48; TNAP act hiacc: 0.5; TNAP inh hiacc: 51*

Results for O=c1[nH]ncc(N2CCN(C(c3ccccc3)c3ccccc3)CC2)c1Cl ?
TNAP inh no acc: -35; Arbovirus anti: -26; WT yeast gro inh: 69*; TNAP act hiacc: 1; TNAP inh hiacc: 0

Results for Cc1c(Br)cccc1NC(=O)c1sccc1-n1cccc1 ?
TNAP inh no acc: -11; Arbovirus anti: 3; WT yeast gro inh: -4; TNAP act hiacc: 1; TNAP inh hiacc: -3

How did CCCCCCCCCCSc1n[nH]c(N)n1 do in these assays?
TNAP inh no acc: -30; Arbovirus anti: -25; WT yeast gro inh: 74; TNAP act hiacc: 1; TNAP inh hiacc: 0

How did CCC1C/C(=C\c2cccnc2)C(=O)/C(=C/c2cccnc2)C1 (stereo not given) do in these assays?
TNAP inh no acc: -22; Arbovirus anti: -31; WT yeast gro inh: 64*; TNAP act hiacc: 1; TNAP inh hiacc: 0

Results for Cc1ccc(NC(=O)c2cc(C)n(-c3ccccc3)c2C)cc1 ?
TNAP inh no acc: -10; Arbovirus anti: -3; WT yeast gro inh: 41; TNAP act hiacc: 1; TNAP inh hiacc: 2

What do the screens show for `Cc1ccc(CSCc2nc3ccccc3[nH]2)cc1`?
TNAP inh no acc: -56; Arbovirus anti: 36*; WT yeast gro inh: 67*; TNAP act hiacc: 1; TNAP inh hiacc: -4

How did CC(C)(C)c1cc[n+](CC(=O)Nc2cc(C(F)(F)F)ccc2N2CCOCC2)cc1 do in these assays?
TNAP inh no acc: 6; Arbovirus anti: 0; WT yeast gro inh: -5; TNAP act hiacc: 1; TNAP inh hiacc: -4

Results for CN(C)CCCNc1ncnc2scc(-c3ccccc3)c12 ?
TNAP inh no acc: -10; Arbovirus anti: -17; WT yeast gro inh: 6; TNAP act hiacc: 1; TNAP inh hiacc: -5

Results for O=C(Nc1nc(-c2ccc(Cl)s2)cs1)c1ccncc1 ?
TNAP inh no acc: 11; Arbovirus anti: 4; WT yeast gro inh: 2; TNAP act hiacc: 1; TNAP inh hiacc: 0

Results for O=C(NC(=S)Nc1nc2c(s1)CSc1ccccc1-2)c1ccccc1 ?
TNAP inh no acc: -1; Arbovirus anti: -34; WT yeast gro inh: 83*; TNAP act hiacc: 1; TNAP inh hiacc: 4

How did CCC/C(=N/NC(=O)c1ccccc1Cl)c1ccccc1 do in these assays?
TNAP inh no acc: -9; Arbovirus anti: -8; WT yeast gro inh: -16; TNAP act hiacc: 1; TNAP inh hiacc: 0

How did COc1cccc(-c2csc(N3CCN(C(=O)NC45CC6CC(CC(C6)C4)C5)CC3)n2)c1 do in these assays?
TNAP inh no acc: -19; Arbovirus anti: 0; WT yeast gro inh: 35; TNAP act hiacc: 1.1; TNAP inh hiacc: -7

Results for COc1ccc(-c2nc(N)nc(C)c2Oc2ccccc2Br)c(O)c1 ?
TNAP inh no acc: -1; Arbovirus anti: -47; WT yeast gro inh: 83*; TNAP act hiacc: 1; TNAP inh hiacc: -1

What do the screens show for `Cc1nnc(NC(=O)C2COc3ccccc3O2)s1` (stereo not given)?
TNAP inh no acc: -11; Arbovirus anti: 1; WT yeast gro inh: -31; TNAP act hiacc: 1.1; TNAP inh hiacc: -9

Results for CC(C)(C)n1nc2c(c1NC(=O)c1cc3ccccc3o1)CS(=O)(=O)C2 ?
TNAP inh no acc: 51*; Arbovirus anti: 1; WT yeast gro inh: -12; TNAP act hiacc: 1.1; TNAP inh hiacc: -5

How did CN(C)c1ccc(/C=N/NC(=O)C2CC2c2ccccc2)cc1 (stereo not given) do in these assays?
TNAP inh no acc: -1; Arbovirus anti: -27; WT yeast gro inh: -3; TNAP act hiacc: 1; TNAP inh hiacc: -1

Results for COc1ccc(NC(=S)N2CCN(Cc3ccco3)CC2)c(OC)c1 ?
TNAP inh no acc: -4; Arbovirus anti: -8; WT yeast gro inh: 17; TNAP act hiacc: 1; TNAP inh hiacc: -4

Results for O=C1C(c2ccncc2)=C(O)c2ccccc21 ?
TNAP inh no acc: -3; Arbovirus anti: 2; WT yeast gro inh: 16; TNAP act hiacc: 1; TNAP inh hiacc: 5

What do the screens show for `Cc1ccc(C(=O)Nc2ccc(C)c(S(=O)(=O)Nc3ccccc3Cl)c2)s1`?
TNAP inh no acc: 0; Arbovirus anti: 8; WT yeast gro inh: 70*; TNAP act hiacc: 1; TNAP inh hiacc: 4

What do the screens show for `Cc1cc(C)c(OC2(c3ccccc3)OC(=O)c3ccccc32)c(C)c1` (stereo not given)?
TNAP inh no acc: -9; Arbovirus anti: -17; WT yeast gro inh: 79*; TNAP act hiacc: 1.1; TNAP inh hiacc: -7

What do the screens show for `COc1ccc(/C=N/NC(=O)c2ccn[nH]2)cc1COc1ccc(F)cc1`?
TNAP inh no acc: -32; Arbovirus anti: 9; WT yeast gro inh: 12; TNAP act hiacc: 1; TNAP inh hiacc: -4

How did O=C(CSc1n[nH]c(-c2ccccc2)n1)NCc1cccc(C(=O)O)c1 do in these assays?
TNAP inh no acc: 70*; Arbovirus anti: 0; WT yeast gro inh: -5; TNAP act hiacc: 1; TNAP inh hiacc: -5
